IMP-1 inh-1: IMP-1 metallo-beta-lactamase inhibitors, primary screen, biochemical, epi-absorbance readout, Pseudomonas aeruginosa enzyme; metallo-beta-lactamase IMP-1 (Pseudomonas aeruginosa); purified IMP-1, nitrocefin hydrolysis, epi-absorbance fluorescence; inhibition, % at 5.6 µM; hit rate 0.45% among 290,000;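 active = inhibition above the mean plus 3 SD of all compounds in the same screening run, cut at about 4.5% in these data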;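 note: 0% = IMP-1 with DMSO and 100% = DMSO wells lacking enzyme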
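Test system: recombinant IMP-1 enzyme, purified / Medium: HEPES buffer pH 7.1 with ZnSO4 and Brij 35 / Doses: single dose, 5.6 µM / Times: 25 °C, 15 min preincubation, 25 min reaction / Detection: Epi-absorbance via hydrolysed-nitrocefin quenching of white-plate fluorescence, 480/530 nm, EDTA stop / Evaluation: percent inhibition from optical density relative to buffer-blank wells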
pCIP destab: p/CIP-EGFP fusion destabilizers, primary screen, fluorescence, F442A cells; Q05BA5; 16 h; decrease of EGFP signal, % at 10 µM; hit rate 0.01% among 290,000; AID 1984, 2009;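 active = EGFP signal decrease of at least 30% at 10 µM or well 3 SD below plate mean, unless failing retest; inactive = the rest, including hits failing retest or dose response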
SUMO HTRF inh: inhibitors of in vitro SUMOylation cascade, primary screen, biochemical, HTRF, uHTS. SUMO-conjugating enzyme UBC9 (Homo sapiens), P63279. hit rate 0.36% among 290,000. HTRF SUMOylation assay, SAE1/SAE2 + UBC9. inhibition, % at 35 µM; in the data active = inhibition above about 50%, passing the limit was not always enough
CTSL1 counter: Fasciola hepatica cathepsin L1 inhibitors, primary screen, counter-screen for PFM18AAP inhibitor project, biochemical, QFRET, fluorogenic peptide substrate | inhibition, % at 5.96 µM | recombinant F. hepatica cathepsin L1, Z-Leu-Arg-MCA fluorescence | AID 1906, 2009 | hit rate 0.49% among 300,000;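 active = inhibition above the mean of all tested compounds plus 3 SD, set per screening campaign, cut at about 17% in these data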;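 note: 0% = plate median of test compound wells and 100% = 1 µM Z-Phe-Ala-diazomethylketone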
VIM-2 inh: VIM-2 metallo-beta-lactamase inhibitors, primary screen, biochemical, epi-absorbance readout, Pseudomonas aeruginosa enzyme; purified VIM-2, nitrocefin hydrolysis, epi-absorbance fluorescence; inhibition, % at 5.6 µM; hit rate 0.89% among 290,000;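 active = inhibition above the mean of all tested compounds plus 3 SD, cutoff set per screening run, cut at about 7.5% in these data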;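 note: red hydrolysis product quenches plate fluorescence so inhibitors raise well fluorescence; 0% = enzyme with DMSO and 100% = DMSO without enzyme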
T cell HTS: modulators of CD8 T cell-vesicle binding, primary screen, mouse 2C CD8+ T cells, flow cytometry; 2C CD8+ T cell-vesicle binding; stronger effect = lower value; response (vesicle binding), % at 7 µM; hit rate 0.068% among 330,000; AID 2052, 2009;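 active = response, share of CD8 T cells binding vesicles, and their 90th percentile fluorescence all below set limits, cut at about 80% in these data, passing the limit was not always enough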;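 note: values below 100% mean blocked vesicle binding to the CD8+ T cells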
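Benchmarks: naked versus QL9-loaded vesicles / Assay system: purified 2C TCR transgenic mouse naive CD8+ T cells / Technique: high-throughput flow cytometry with anti-B7-1 and anti-CD8 staining / Timing: Cell–vesicle co-incubation 1.5 h at 37 °C, staining 20 min on ice / Read-out: percent CD8+ FL2 mean versus row control / Probe or stimulus: QL9-loaded Drosophila micro-vesicles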
IMP-1 inh-2: IMP-1 metallo-beta-lactamase inhibitors, confirmation, selectivity assay for selective VIM-2 inhibitor project, biochemical, epi-absorbance readout, triplicate. shares compounds with VIM-2 inh. purified IMP-1, nitrocefin hydrolysis, epi-absorbance fluorescence. inhibition, % at 5.6 µM. 1,300 tested, under 10 active. AID 1856, 2009; call rule not given here;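 note: 0% = enzyme with vehicle and 100% = vehicle without enzyme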
VIM-2 FRET inh: VIM-2 inhibitors in FRET format, confirmation, artefact control for selective VIM-2 inhibitor project, biochemical, epi-absorbance artifact exclusion | shares compounds with VIM-2 inh | purified VIM-2, CCF2 FRET substrate hydrolysis | inhibition, % at 5.6 µM | hit rate 23% among 1,300 | AID 1857, 2009;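 active = inhibition above the mean of all tested compounds plus 3 SD, cut at about 19% in these data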;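 note: 0% = VIM-2 plus DMSO and 100% = no enzyme wells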
TEM-1 counter: TEM-1 serine beta-lactamase inhibitors, counter-screen for VIM-2 inhibitor project, biochemical, epi-absorbance, HTS. hit rate 3% among 1,300. AID 1866, 2009. shares compounds with VIM-2 inh. inhibition, % at 5.6 µM. Purified TEM-1, nitrocefin hydrolysis, epi-absorbance fluorescence;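 active = inhibition above that campaign's mean inhibition plus 3 SD, cut at about 0.46% in these data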;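 note: 0% = TEM-1 with DMSO and 100% = TEM-1 with 100 µM potassium clavulanate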
VIM-2 confirm 2: VIM-2 metallo-beta-lactamase inhibitors, confirmation, biochemical, epi-absorbance, hits shared with IMP-1 screen; purified VIM-2, nitrocefin hydrolysis; shares compounds with VIM-2 inh; inhibition, % at 5.6 µM; hit rate 96% among 1,300;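 active = inhibition of the VIM-2 beta-lactamase enzyme above about 11% from the earlier first-round screen, limit read from the data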;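 note: 0% = VIM-2 with DMSO and 100% = buffer wells without enzyme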
An asterisk follows results filed as active; / = no result shown. Only some compounds are listed: those with a hit (about 1.9% of all), similar ones and a draw of the others.

SMILES	IMP-1 inh-1	pCIP destab	SUMO HTRF inh	CTSL1 counter	VIM-2 inh	T cell HTS	IMP-1 inh-2	VIM-2 FRET inh	TEM-1 counter	VIM-2 confirm 2
O=S1(=O)CCC(NC(=S)NCCNC(=S)NC2CCS(=O)(=O)C2)C1 (stereo not given)	-4	-6	-5	0	-2	232	/	/	/	/
Cc1cccn2c(=O)c3cc(C(=O)NC4CCCC4)n(C)c3nc12	-1	4	34	4	14*	951	-2	-3	-6	22*
Cc1nc(NC(=O)c2cccs2)ccc1Br	-3	-15	3	0	-3	110	/	/	/	/
Cc1cccc(N2CC(C(=O)NC3CCCCCC3)CC2=O)c1C (stereo not given)	/	/	/	/	/	397	/	/	/	/
CCOc1cc(C2C(C#N)=C(N)Oc3n[nH]c(CC)c32)ccc1OCCN1CCOCC1 (stereo not given)	-2	-66	7	-4	13*	236	-2	2	-5	8.3*
O=C(COC(=O)Cn1ccc(=O)[nH]c1=O)Nc1ccc(F)cc1	/	/	/	/	/	648	/	/	/	/
CN(C)c1cccc(C(=O)OCc2cc(=O)oc3cc(O)ccc23)c1	-3	-12	/	4	32*	393	-1	34*	-4	27*
COc1ccc(-c2csc3nc(-c4ccccc4)oc(=O)c23)cc1OC	-3	-24	-4	5	-2	280	/	/	/	/
N#C/C(=C(/O)CCl)c1nc2ccccc2[nH]1	0	2	-3	4	50*	299	-3	-12	-7	36*
COC(=O)CN=C1OC(=O)N2C(=O)C3=C4[C@@H](C[C@H]5C(=O)N(c6ccccc6)C(=O)[C@H]5[C@H]4[C@@]12Cc1ccccc1)[C@H]1C(=O)N(c2ccccc2)C(=O)[C@H]1[C@H]3C	/	-8	-21	-2	/	894	/	/	/	/
Cc1ccc(-c2nn3c(C)nnc3c3ccccc23)cc1S(=O)(=O)NCCO	-4	1	8	-2	30*	188	-3	3	-6	37*
CCOc1ccc2[nH]c(C)c(CN3CCN(C)CC3)c(=O)c2c1	-1	0	11	0	-3	655	/	/	/	/
CCCN1CCN(C(=O)Cn2nc(C)n3c(cc4sccc43)c2=O)CC1	-2	-5	12	2	18*	630	-3	1	-6	23*
Clc1ccc2nc(N3CCNCC3)nc(-c3ccccc3)c2c1	2	-30	15	-4	12*	381	-3	-3	-6	17*
O=C(N/N=C/C(Br)=C/c1ccccc1)c1ccncc1	-1	-3	20	7	-1	798	/	/	/	/
Cc1nnc2c(N3CCN(CCO)CC3)nc3ccccc3n12	-3	-10	13	1	13*	318	-5	-1	-4	14*
CCCCn1c(-c2cccnc2)n[nH]c1=S	-5	8	-1	-1	20*	288	-3	32*	-7	22*
COc1ccc(/C=C2\SC(=S)N(CCCC(=O)N3CCN(C)CC3)C2=O)cc1	0	-20	11	-1	15*	252	-2	0	-7	27*
CN1CCN(C(=O)CCc2nc3ccccc3c(=O)[nH]2)CC1	-1	13	-2	2	21*	616	-3	0	-6	42*
Cc1nc(-c2ccccn2)nc(SCC(=O)c2ccccc2)c1Cl	-2	-18	28	10	54*	291	-4	-25	-6	72*
CCCn1c(SCC(=O)N2CCN(CC)CC2)nc2c1c(=O)n(C)c(=O)n2C	-1	-21	5	-2	52*	423	-4	1	-6	61*
COC(=O)c1c(NC(=O)c2ccc(S(=O)(=O)N3CCOCC3)cc2)sc2c1CCN(C)C2	-1	-22	19	2	78*	200	-2	-1	-7	85*
O=[N+]([O-])c1ccccc1/C=C/C=N/n1c(-c2ccccc2F)n[nH]c1=S	-2	-2	24	1	13*	382	-1	34*	-4	21*
CN(CCO)c1ccc(-c2n[nH]c(=O)c3ccccc23)cc1[N+](=O)[O-]	-4	-13	9	/	16*	159	-3	-3	-6	27*
CC(C)C(C(=O)NCC1CCCO1)N(C(=O)CNS(=O)(=O)c1ccccc1)c1ccc(F)cc1 (stereo not given)	0	1	-4	-8	0	342	/	/	/	/
SMILES	IMP-1 inh-1	pCIP destab	SUMO HTRF inh	CTSL1 counter	VIM-2 inh	T cell HTS	IMP-1 inh-2	VIM-2 FRET inh	TEM-1 counter	VIM-2 confirm 2
O=C1C(C=NCCCn2ccnc2)=C(O)c2ccccc21	-3	/	/	4	1	877	/	/	/	/
Cc1c(OCC(=O)N2CCC(C(N)=O)CC2)ccc2c1oc(=O)c1ccccc12	-4	1	31	-1	23*	189	-4	-1	-12	31*
C/C(=N\NC(=S)NC(C)C)c1ccc(-n2ccnc2)cc1	-2	8	6	4	77*	332	-2	-11	-7	86*
COc1cccc(/C=N/NC(=O)c2ccc([N+](=O)[O-])cc2Cl)c1O	1	-10	-2	5	-1	266	/	/	/	/
Cn1nccc1NC(=O)Nc1cccc([N+](=O)[O-])c1	-3	-13	49	3	-3	253	/	/	/	/
Cc1c(OCC(=O)NCc2ccncc2)ccc2c3c(c(=O)oc12)CCCC3	0	6	-7	3	49*	474	0	-6	-7	63*
COC(=O)c1c(NC(=O)c2ccco2)sc2c1CC(C)(C)NC2(C)C	1	-11	3	1	13*	212	-5	3	-8	17*
CCOC(=O)c1c(C)[nH]c(C(=O)OCC(=O)N(CC(C)C)C2CCS(=O)(=O)C2)c1C (stereo not given)	/	/	/	/	/	214	/	/	/	/

Assay outcomes deposited in PubChem BioAssay by several laboratories.
